# Screening results (PubChem)
# Most compounds without a hit are left out; they make up all but 3.5% or so of the library.
# rCAG binder – binders of r(CAG) RNA repeats, primary screen, biochemical, fluorescence; r(CAG) RNA repeat, TO-PRO-1 dye displacement fluorescence; inhibition, % at 3 µM; 1.3% of 370,000 active;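 active = inhibition above the plate cutoff, the mean of all test compounds on that plate plus 3 SD, cut at about 35% in these data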;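 note: 0% = DMSO alone and 100% = 100 µM mitoxantrone as full dye displacement; higher means more dye released from RNA so lower well fluorescence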
# TCR CD3 inh – inhibitors of human TCR-CD3 interaction, primary screen, biochemical, fluorescence, TAMRA-labeled TCR probe; T-cell receptor (TCR); inhibition, % at 9.4 µM; 0.37% of 360,000 active; AID 651800, 2012;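 note: recombinant mutant TCR 2C K166C tagged with TAMRA read by polarization; 0% = receptor in buffer alone and 100% = receptor with positive control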
# HTRA1 inh – HTRA1 serine protease inhibitors, primary screen, biochemical, fluorescence polarization, HTS. 0.5% of 340,000 active. inhibition, % at 5.96 µM. Q92743. recombinant HTRA1, FP-rhodamine activity-based probe. AID 504803, 2011; in the data active = inhibition above about 36%;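 note: 0% = enzyme with DMSO and 100% = wells lacking enzyme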
# SIAE primary – human SIAE inhibitors, primary screen, biochemical, fluorescence polarization, FP-Rh probe, 1536-well HTS. 0.69% of 370,000 active. inhibition, % at 9.66 µM. SIAE FP-Rh probe binding. Sialate O-acetylesterase (Homo sapiens), Q9HAT2;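 active = inhibition above a cutoff: mean of compounds within the control limits plus 3 SD of those, cut at about 17% in these data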;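 note: 0% = plate median of compound wells and 100% = probe without SIAE protein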
# Target sequence (Q9HAT2 whole entry, looked up): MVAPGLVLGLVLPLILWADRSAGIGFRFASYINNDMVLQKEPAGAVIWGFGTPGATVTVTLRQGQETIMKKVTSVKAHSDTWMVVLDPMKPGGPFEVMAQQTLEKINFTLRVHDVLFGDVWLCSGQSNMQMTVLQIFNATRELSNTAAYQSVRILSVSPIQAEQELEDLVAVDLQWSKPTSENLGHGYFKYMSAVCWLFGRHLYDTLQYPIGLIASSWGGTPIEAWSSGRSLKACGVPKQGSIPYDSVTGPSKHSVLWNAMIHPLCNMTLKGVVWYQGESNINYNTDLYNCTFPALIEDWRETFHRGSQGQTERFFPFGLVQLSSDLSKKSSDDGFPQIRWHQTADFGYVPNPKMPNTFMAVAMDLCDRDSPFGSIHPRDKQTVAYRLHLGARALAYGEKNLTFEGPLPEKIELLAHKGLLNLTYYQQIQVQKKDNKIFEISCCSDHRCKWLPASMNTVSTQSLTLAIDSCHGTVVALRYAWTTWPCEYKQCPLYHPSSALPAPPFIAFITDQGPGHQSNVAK
# mABHD4 FP – ABHD4 inhibitors, primary screen, biochemical, fluorescence polarization, mouse; 0.54% of 370,000 active; AID 720543, 2013; purified mABHD4, FP-Rh probe fluorescence polarization; inhibition, % at 8.92 µM;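 active = inhibition exceeding the mean over every tested compound plus 3 SD, cut at about 30% in these data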;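 note: 0% = plate median of compound wells and 100% = S159A mutant with DMSO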
#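 Test system: mABHD4 protein; Read-out basis: % inhibition; Incubation: 45 min + 60 min at 25 °C; Repeats: single replicate; Technique: fluorescence polarization with parallel and perpendicular emission, 525/598 nm; Compound: 8.92 µM, single dose; Benchmarks: full inhibition S159A mutant plus DMSO, zero as sample-well median.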
# PRMT1 FP inh – PRMT1 methyltransferase inhibitors, primary screen, biochemical, fluorescence polarization. recombinant PRMT1, activity-based probe fluorescence polarization. inhibition, % at 2.79 µM. 1.3% of 370,000 active;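 active = inhibition above about 21% made by adding two undisclosed values, limit read from the data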
# HTRA1 inh conf – HTRA1 protease inhibitors, retest, confirmation, biochemical, fluorescence polarization | 66% of 1,600 active | shares compounds with HTRA1 inh | inhibition, % at 5.96 µM | AID 540248, 2011 | recombinant HTRA1, FP-rhodamine activity-based probe;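 active = mean inhibition over three repeats above a set limit taken from the earlier primary screen, cut at about 37% in these data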;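 note: 0% = HTRA1 with DMSO and 100% = wells lacking HTRA1; inhibitors block probe binding so polarization drops and inhibition rises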
# BSA probe FL – compounds interfering with TAMRA-BSA probe, counter-screen for TCR-CD3 interaction inhibitor project, biochemical, fluorescence, TAMRA-labeled BSA; shares compounds with TCR CD3 inh; TAMRA-labeled BSA probe fluorescence counterscreen; inhibition, % at 9.4 µM; 10% of 1,200 active; in the data active = inhibition above about 23%;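 note: 0% = buffer low control and 100% = reference high control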
# TCR-CD3 inh conf – TCR-CD3 interaction inhibitors, retest, confirmation, biochemical, fluorescence, TAMRA-labeled TCR probe | shares compounds with TCR CD3 inh | TAMRA-labeled TCR probe fluorescence binding assay | inhibition, % at 9.4 µM | 48% of 1,200 active
# rCAG binder conf – small molecules binding CAG repeat RNA – biochemical, fluorescence, confirmation; shares compounds with rCAG binder; 70% of 4,300 active; AID 652065, 2013; r(CAG) RNA repeat, TO-PRO-1 dye displacement fluorescence; inhibition, % at 3 µM;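 active = inhibition above a per-plate cutoff, the mean inhibition of sample wells plus 3 SD, cut at about 35% in these data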;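 note: loss of TO-PRO-1 fluorescence as compound displaces dye from 1x1 AA loop RNA; 0% = DMSO only wells and 100% = 100 µM mitoxantrone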
# DNA CAG counter – displacement of TO-PRO-1 from CAG DNA duplex, counter-screen for rCAG RNA repeat binder project, biochemical, fluorescence, TO-PRO-1 dye, d(CAG) DNA oligo | inhibition, % at 3 µM | d(CAG) DNA oligo TO-PRO-1 dye displacement | 94% of 4,300 active | AID 652068, 2013 | shares compounds with rCAG binder;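 active = inhibition above its plate's cutoff, the mean test-well inhibition plus 3 SD, cut at about 4.8% in these data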;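 note: 0% = DNA dye mix with DMSO and 100% = 100 µM mitoxantrone; hits displace the dye from DNA and so lower well fluorescence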
# ABHD4 confirm – ABHD4 inhibitors, retest, confirmation, biochemical, fluorescence polarization, mouse. shares compounds with mABHD4 FP. purified mABHD4, FP-Rh probe fluorescence polarization. inhibition, % at 8.92 µM. 55% of 1,800 active. AID 720658, 2013;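 active = mean inhibition across replicates above the hit cutoff set in the primary screen, cut at about 30% in these data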;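 note: 0% = wild-type ABHD4 with DMSO and 100% = catalytically dead S159A mutant with DMSO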
# SIAE inh conf – human SIAE inhibitors, retest, confirmation, biochemical, fluorescence polarization, FP-Rh probe, triplicate | shares compounds with SIAE primary | SIAE FP-Rh activity-based probe | inhibition, % at 9.66 µM | 13% of 2,300 active;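 active = mean inhibition of the replicates above the hit cutoff set in the primary screen, cut at about 17% in these data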;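 note: 0% = SIAE with DMSO and probe and 100% = probe without SIAE; inhibitors lower polarization as more probe stays unbound to SIAE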
# Numbers without * were called inactive; nt = no result shown; ! = not confirmed by another sample. Cut-off read from the data, not from the text of the source, unless noted: active = inhibition above about 19%; inactive = the rest.
SMILES,rCAG binder,TCR CD3 inh,HTRA1 inh,SIAE primary,mABHD4 FP,PRMT1 FP inh,HTRA1 inh conf,ABHD4 confirm,others
Cc1nn(-c2ccccc2)c(N2CCCC2)c1/C=N/NC(=S)Nc1cc(C(F)(F)F)ccc1Cl,4.3,3.6,-5.2,7.6,5.8,-0.1,nt,nt,
O=C(NN=Cc1cc(Cl)ccc1[N+](=O)[O-])c1cccc2ccccc12,11.1,4.1,-2.0,2.3,-3.6,6.4,nt,nt,
CCN(CC)CCCNC(=O)c1oc(=O)c2ccccc2c1-c1ccc(C)cc1,6.0,nt,nt,-0.8,0.5,-0.3,nt,nt,
Cc1ccc(NC(=S)N(CCN2CCCCC2)Cc2ccco2)cc1,-1.6,1.9,4.6,-1.1,1.9,-1.6,nt,nt,
CCC(NC(=O)CCCN1C(=O)COc2ccc(C)cc21)c1ccccc1 (stereo not drawn),-2.3,nt,nt,1.5,-4.4,-3.9,nt,nt,
Cc1ccc(CSc2nnc(-c3n[nH]c4c3CCC4)n2N)cc1,1.7,nt,nt,3.6,-1.3,1.8,nt,nt,
COc1cc(-c2nc(-c3ccccc3)c(-c3cccs3)[nH]2)cc(OC)c1OC,6.6,6.4,7.7,11.7,1.1,-1.2,nt,nt,
COc1cccc(NC(=O)Nc2c(-c3ccc(F)cc3)nc3ncccn23)c1,4.9,nt,nt,3.9,2.7,-1.2,nt,nt,
NC(=O)Nc1ccccc1C(=O)N1CCC(O)(c2ccc(Cl)cc2)CC1,nt,nt,3.9,-6.2,nt,nt,nt,nt,
COc1cc(-c2nc(-c3ccccc3)c(-c3cccs3)[nH]2)cc(OC)c1O,10.9,-3.9,42.6*,19.9*,35.0*,4.9,34.9,44.0*,SIAE inh conf=6.4
C=CCNC(=O)N1CCN(Cc2nc3ccccc3c(=O)[nH]2)CC1,0.0,nt,nt,4.3,6.3,-2.1,nt,nt,
O=C(c1ccco1)N1CCC(Oc2cccnc2)CC1,0.5,nt,nt,-2.7,4.7,-6.1,nt,nt,
CC(C)Oc1ccc(-c2csc(N3CCC(C(N)=O)CC3)n2)cc1,nt,nt,nt,0.8,1.9,5.2,nt,nt,
Cc1ccc(C)c(/C=C/C(=O)c2ccccc(=O)c2O)c1,38.9*,11.0,54.2*,11.2,37.9*,15.4,59.1*,24.5,rCAG binder conf=22.8;DNA CAG counter=10.3*
COc1ccc2[nH]c3c(c2c1)CCNC3c1ccc([N+](=O)[O-])o1 (stereo not drawn),3.0,1.3,42.6*,21.4*,-4.4,23.1*,46.6*,nt,SIAE inh conf=21.6*
NNC(=O)c1oc2nc(-c3cccs3)cc(-c3ccco3)c2c1N,21.2,13.5,57.0*,54.9*,19.8,15.1,48.1*,nt,SIAE inh conf=74.7*
O=C1c2cccc(Cl)c2C(=O)c2c1cccc2N1CCCC1,3.2,-7.3,65.1*,7.9,65.6*,7.0,64.7*,85.4*,
N#Cc1c(N)nc2c3c(sc(=N)c2c1N)NC(=O)CC3c1c(F)cccc1Cl (stereo not drawn),25.1,10.1,63.1*,0.1,35.1*,1.4,25.0,16.7,
CC(C)N=c1scc(-c2cccs2)n1/N=C/c1ccc(O)c(O)c1O,46.2*,7.1,57.0*,13.7,40.9*,9.9,65.5*,54.1*,rCAG binder conf=55.9*;DNA CAG counter=30.6*
CN(Cc1ccccc1)C(=O)OCc1cn(Cc2ccc(F)cc2)nn1,-0.9,nt,nt,-1.7,2.0,-1.6,nt,nt,
Cc1cc(C)nc(SC2CC(=O)N(c3ccc(Br)cc3)C2=O)n1 (stereo not drawn),-1.9,-5.7,0.3,5.2,-2.5,3.6,nt,nt,
COc1cccc(-n2c(SCc3cc(=O)oc4cc(O)c(O)cc34)nc3ccccc3c2=O)c1,65.0*,19.4*,67.3*,32.3*,25.1,10.3,76.5*,nt,BSA probe FL=-12.8;TCR-CD3 inh conf=32.2*;rCAG binder conf=70.1*;DNA CAG counter=33.3*;SIAE inh conf=-12.7
CCCCC(=O)Nc1nc(C)c(-c2csc(Nc3cc(OC)ccc3OC)n2)s1,26.3,1.1,38.9*,8.4,42.3*,0.5,25.7,66.4*,
CC(COc1ccc(C(F)(F)F)cc1)CN1CCC(C(O)(c2ccccc2)c2ccccc2)CC1 (stereo not drawn),2.4,nt,nt,0.6,2.3,4.0,nt,nt,
COc1ccc(CN(CC#Cc2ccccc2)Cc2ccccc2)c(OC)c1,-1.0,nt,nt,-1.4,-8.9,-1.9,nt,nt,
O=S1(=O)CC2c3ccccc3CN2CN1Cc1ccccc1 (stereo not drawn),5.4,nt,nt,3.1,-1.0,-1.6,nt,nt,
CCOC(=O)[C@]12CCCC=C1N(CCCOC)C(=O)[C@@H]2CC(=O)NCC12CC3CC(CC(C3)C1)C2,-1.3,nt,nt,5.8,1.9,-4.4,nt,nt,
C(=N\Nc1nc2ccccc2[nH]1)/c1c[nH]c2ccccc12,11.3,4.4,38.1*,20.6*,13.6,1.1,20.6,nt,SIAE inh conf=32.6*
CCN(CC)c1ccc(N=Cc2c(C)[nH]c3ccccc23)cc1,4.0,-4.8,50.3*,14.1,35.6*,14.5,21.6,30.0*,
Nc1[nH]n(-c2ccccc2)c(=O)c1N=Nc1ccc2ncsc2c1,18.6,-5.6,36.3*,13.1,48.0*,23.5*,26.1,65.1*,
